In ChEMBL document CHEMBL1150329, “The discovery of fused pyrrole carboxylic acids as novel, potent D-amino acid oxidase (DAO) inhibitors” (Bioorg Med Chem Lett, 2008):
Calls of active or inactive are those of the source. No cut-off for these calls is given here.

Key:
[1] = target: D-amino-acid oxidase (Homo sapiens, UniProt P14920); experiment: Inhibition of human DAO
[2] = target: T1, D-aspartate oxidase (Homo sapiens, UniProt Q99489); experiment: Inhibition of human DDO
T1 sequence (Q99489 whole entry): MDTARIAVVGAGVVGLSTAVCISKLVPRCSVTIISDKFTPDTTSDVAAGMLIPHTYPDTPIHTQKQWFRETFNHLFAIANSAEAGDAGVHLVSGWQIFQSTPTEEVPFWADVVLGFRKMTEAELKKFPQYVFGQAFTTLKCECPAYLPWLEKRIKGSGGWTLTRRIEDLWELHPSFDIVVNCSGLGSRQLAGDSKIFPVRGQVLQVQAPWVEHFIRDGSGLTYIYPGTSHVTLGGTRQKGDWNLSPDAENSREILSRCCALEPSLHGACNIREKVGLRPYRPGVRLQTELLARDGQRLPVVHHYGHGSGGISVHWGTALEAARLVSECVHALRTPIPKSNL

[3] = Inhibition of CYP3C9; format: ADME
[4] = target: Cytochrome P450 3A4 (Homo sapiens, UniProt P08684); experiment: Inhibition of CYP3A4; format: ADME
[5] = target: Cytochrome P450 2D6 (Homo sapiens, UniProt P10635); experiment: Inhibition of CYP2D6; format: ADME
[6] = test system: Rattus norvegicus; experiment: Ex vivo inhibition of DAO in rat cerebellum at 25 mg/kg, ip after 1 hr; format: functional, organism-based; design: dose 25 mg/kg
Method in brief: (§1)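 Rats were given 25, 75 or 150 mg/kg ip. DAO enzyme activity was measured ex vivo in kidney and cerebellum at 1, 2 and 4 h after dosing and compared with vehicle-dosed rats. Time and treatment effects were tested by two-way ANOVA, with Bonferroni post tests for individual dose-versus-vehicle comparisons.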

[7] = test system: Rattus norvegicus; experiment: Ex vivo inhibition of DAO in ip dosed rat cerebellum; format: functional, organism-based; method in brief: as §1
[8] = test system: Rattus norvegicus; experiment: Ex vivo inhibition of DAO in ip dosed rat kidney; format: functional, organism-based; method in brief: as §1

D-amino-acid oxidase, sequence (P14920 whole entry): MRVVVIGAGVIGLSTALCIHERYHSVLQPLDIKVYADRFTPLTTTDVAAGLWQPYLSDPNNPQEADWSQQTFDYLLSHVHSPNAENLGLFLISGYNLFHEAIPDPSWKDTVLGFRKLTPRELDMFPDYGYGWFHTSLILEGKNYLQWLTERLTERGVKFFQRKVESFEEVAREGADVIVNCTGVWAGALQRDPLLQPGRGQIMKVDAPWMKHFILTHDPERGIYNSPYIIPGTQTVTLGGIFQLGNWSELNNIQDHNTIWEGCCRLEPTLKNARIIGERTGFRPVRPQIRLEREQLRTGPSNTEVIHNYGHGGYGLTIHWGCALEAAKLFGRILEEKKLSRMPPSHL
Cytochrome P450 2D6, sequence (P10635 whole entry): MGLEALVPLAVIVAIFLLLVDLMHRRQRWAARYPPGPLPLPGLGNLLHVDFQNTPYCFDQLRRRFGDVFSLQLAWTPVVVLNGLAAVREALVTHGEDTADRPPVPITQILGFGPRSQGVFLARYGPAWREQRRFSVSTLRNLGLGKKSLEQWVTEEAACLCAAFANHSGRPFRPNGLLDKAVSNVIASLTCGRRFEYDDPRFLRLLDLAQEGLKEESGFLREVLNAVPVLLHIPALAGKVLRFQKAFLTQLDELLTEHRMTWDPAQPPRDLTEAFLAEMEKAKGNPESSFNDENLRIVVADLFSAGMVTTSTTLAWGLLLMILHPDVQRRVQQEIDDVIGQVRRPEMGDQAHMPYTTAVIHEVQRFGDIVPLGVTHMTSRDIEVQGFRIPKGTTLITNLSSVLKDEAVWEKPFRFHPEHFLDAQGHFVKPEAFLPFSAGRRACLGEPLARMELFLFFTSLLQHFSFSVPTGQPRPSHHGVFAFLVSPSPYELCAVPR
Cytochrome P450 3A4, sequence (P08684 whole entry): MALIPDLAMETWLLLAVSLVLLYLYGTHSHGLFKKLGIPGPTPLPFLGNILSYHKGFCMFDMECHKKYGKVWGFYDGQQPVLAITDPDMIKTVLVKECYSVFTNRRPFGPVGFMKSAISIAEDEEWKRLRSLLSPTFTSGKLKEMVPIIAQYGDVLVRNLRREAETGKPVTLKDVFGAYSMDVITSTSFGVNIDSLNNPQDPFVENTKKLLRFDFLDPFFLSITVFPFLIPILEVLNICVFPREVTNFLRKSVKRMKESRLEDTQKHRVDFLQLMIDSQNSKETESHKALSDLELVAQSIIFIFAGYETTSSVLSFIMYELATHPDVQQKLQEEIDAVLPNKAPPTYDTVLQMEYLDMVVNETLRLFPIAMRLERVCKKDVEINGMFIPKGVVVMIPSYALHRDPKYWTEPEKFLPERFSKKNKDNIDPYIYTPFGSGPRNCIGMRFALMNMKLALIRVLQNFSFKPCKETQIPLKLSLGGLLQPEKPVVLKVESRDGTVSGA

SMILES	IC50 [1] [µM]	also measured
O=C(O)c1cc2occ(-c3cccnc3)c2[nH]1	> 5	
O=C(O)c1cc2oc(-c3ccc(Cl)cc3Cl)cc2[nH]1	> 5	
O=C(O)c1cc2oc(Cl)cc2[nH]1	> 5	
O=C(O)c1cc2ocnc2[nH]1	> 5	
Oc1noc2cc(Cl)ccc12		IC50 [2]: > 5 µM
O=C(O)c1cc2occ(-c3ccc(Cl)cc3)c2[nH]1	> 5	
O=C(O)c1cc2occ(-c3cccc(Cl)c3)c2[nH]1	> 5	
O=C(O)c1cc2occc2[nH]1		IC50 [2]: > 5 µM; IC50 [3]: > 10 µM; Activity [6]: inactive; IC50 [4]: > 10 µM; Activity [7]: Active; IC50 [5]: > 10 µM; Activity [8]: Active
O=C(O)c1cc2oc(-c3cccc(Cl)c3)cc2[nH]1	> 5	
O=C(O)c1ccc[nH]1	> 5	
O=C(O)c1cc2[nH]ncc2[nH]1	> 5	
O=C(O)c1cc2oc(-c3ccccc3)cc2[nH]1	> 5	
O=C(O)c1cc2oc(-c3ccc(Cl)cc3)cc2[nH]1	> 5	
O=C(O)c1cc2occ(CO)c2[nH]1	> 5	
Cc1oc2cc(C(=O)O)[nH]c2c1C	> 5	
O=C(O)c1cc2sc(Cl)cc2[nH]1	> 5	

Further molecules by falling IC50 [1], results first:

IC50 [1] [µM]	SMILES	also measured
4.2	O=C(O)c1cc2ncsc2[nH]1	
1.43	O=C(O)c1cc2occ(Cl)c2[nH]1	
1.15	N#Cc1csc2cc(C(=O)O)[nH]c12	
0.745	O=C(O)c1cc2ccccc2[nH]1 [INDOLE-2-CARBOXYLIC ACID]	IC50 [2]: > 5 µM
0.516	O=C(O)c1cc2scnc2[nH]1	
0.343	O=C(O)c1cc(Cl)c(Cl)o1	IC50 [2]: > 5 µM
0.269	O=C(O)c1cc2ccsc2[nH]1	
0.245	O=C(O)c1cc2sccc2[nH]1	IC50 [3]: > 10 µM; IC50 [4]: > 10 µM; IC50 [5]: > 10 µM
